Results reported in ChEMBL document CHEMBL1157791, “Discovery of GSK1070916, a potent and selective inhibitor of Aurora B/C kinase” (J Med Chem, 2010).
Calls of active or inactive are those of the source. The rule behind the calls is not given here.

Legend:
A549 [1] = assay: Antiproliferative activity against human A549 cells after 6 to 7 days by celltiter-glo luminescence assay in absence of 70% human serum albumin; type: functional, cell-based
Aurora kinase B [2] = biological target: T1, Aurora kinase B (Homo sapiens, UniProt Q96GD4); assay: Inhibition of human Aurora B by in vitro inhibition assay
Aurora kinase A = biological target: T2, Aurora kinase A (Homo sapiens, UniProt O14965); assay: Inhibition of human Aurora A
T2 sequence (O14965 whole entry): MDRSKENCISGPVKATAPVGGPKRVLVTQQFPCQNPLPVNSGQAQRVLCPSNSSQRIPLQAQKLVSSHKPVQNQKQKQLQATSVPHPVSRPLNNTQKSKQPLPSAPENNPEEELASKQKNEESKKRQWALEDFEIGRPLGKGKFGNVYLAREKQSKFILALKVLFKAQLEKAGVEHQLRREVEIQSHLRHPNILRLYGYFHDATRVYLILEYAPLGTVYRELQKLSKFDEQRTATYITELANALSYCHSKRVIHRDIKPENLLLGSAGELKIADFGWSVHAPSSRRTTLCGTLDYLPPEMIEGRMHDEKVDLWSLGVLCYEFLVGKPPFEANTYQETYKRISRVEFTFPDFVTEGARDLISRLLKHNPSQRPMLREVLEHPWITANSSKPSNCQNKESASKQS

Homo sapiens = species: Homo sapiens; assay: Selectivity ratio of IC50 for human Aurora A to IC50 for human Aurora B
Aurora kinase C [3] = biological target: T3, Aurora kinase C (Homo sapiens, UniProt Q9UQB9); assay: Competitive inhibition of Aurora C ATP binding site
T3 sequence (Q9UQB9 whole entry): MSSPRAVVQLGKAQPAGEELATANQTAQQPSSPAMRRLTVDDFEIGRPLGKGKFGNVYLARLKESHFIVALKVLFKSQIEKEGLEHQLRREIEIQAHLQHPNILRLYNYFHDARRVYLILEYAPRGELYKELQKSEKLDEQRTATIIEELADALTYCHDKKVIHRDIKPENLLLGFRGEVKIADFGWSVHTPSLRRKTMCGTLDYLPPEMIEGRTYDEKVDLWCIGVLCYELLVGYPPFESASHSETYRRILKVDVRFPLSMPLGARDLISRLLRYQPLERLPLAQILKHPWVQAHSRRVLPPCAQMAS

A549 [4] = assay: Selectivity ratio of EC50 for human A549 cells in presence of 70% human serum albumin to EC50 for human A549 cells in absence of 70% human serum albumin; type: functional
[5] = biological target: Insulin-like growth factor 1 receptor (Homo sapiens, UniProt P08069); assay: Inhibition of IGF1R
How it was run: (§1)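 Part of a 328 human protein and lipid kinase selectivity panel run as in vitro activity or binding assays.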

[6] = biological target: Hepatocyte growth factor receptor (Homo sapiens, UniProt P08581); assay: Inhibition of MET
[7] = Plasma clearance in iv dosed rat; type: ADME, organism-based
[8] = Permeability by PAMPA; type: ADME; details: read-out: permeability
[9] = Volume of distribution at steady state in iv dosed rat; type: ADME, organism-based; details: in vivo, read-out: Vdss
Cytochrome P450 2D6 [10] = biological target: T4, Cytochrome P450 2D6 (Homo sapiens, UniProt P10635); assay: Inhibition of CYP2D6; type: ADME
How it was run: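 Human liver microsomes incubated with a selective probe substrate for each CYP isozyme, with and without test compound. Metabolite formation quantified by LC/MS/MS. Activity with compound normalized to activity without compound and expressed as percent of control. IC50 derived from the concentration response.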

Cytochrome P450 2C9 [11] = biological target: T5, Cytochrome P450 2C9 (Homo sapiens, UniProt P11712); assay: Inhibition of CYP2C9; type: ADME
[12] = Half life in iv dosed rat; type: ADME, organism-based; details: in vivo
Aurora kinase B [13] = biological target: T1, Aurora kinase B; assay: Inhibition of human Aurora B assessed as residence time by rapid dilution method
[14] = biological target: Tyrosine-protein kinase Lck (Homo sapiens) (UniProt P06239); assay: Inhibition of LCK
[15] = Inhibition of ROCK; how it was run: as §1
[16] = Mean residence time in mouse at 2 mg/kg, iv administered as single dose; type: ADME, organism-based; parameters: dose 2 mg/kg, route intravenous; details: in vivo
HL-60 [17] = assay: Antitumor activity against human HL60 cells xenografted in nude mouse assessed as complete suppression of tumor regrowth at 100 mg/kg, ip QD for 5 days and for 2 cycles measured on day 51 post last dose; type: functional, organism-based; parameters: dose 100 mg/kg
How it was run: (§2)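 Subcutaneous HL-60 xenografts in nude mice. Dosing was intraperitoneal, once daily for five days, repeated for two cycles (qdx5 ×2), at 75 or 100 mg kg-1. Untreated mice served as controls. Tumors were followed for regression and for regrowth up to 51 days after the last dose.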

Cytochrome P450 3A4 = Cytochrome P450 3A4 (Homo sapiens, UniProt P08684); assay: Inhibition of CYP3A4 in human liver microsomes using midazolam as substrate; type: ADME, Microsome
How it was run: (§3)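 Human liver microsomes were incubated with a selective probe substrate for each CYP isozyme across a compound concentration series. Product formation was monitored by LC/MS/MS. Activity was normalized to the no-compound control, expressed as percent of control activity, and used to generate an IC50.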

Aurora kinase C [18] = biological target: T3, Aurora kinase C; assay: Competitive inhibition of human Aurora C ATP binding site
Mus musculus [19] = assay: Dose normalized AUC (0 to infinity) in mouse at 2 mg/kg, iv administered as single dose; type: ADME, organism-based; parameters: time infinity, dose 2 mg/kg, route intravenous; details: in vivo
How it was run: (§4)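 Conscious mice received a single intravenous dose. Blood clearance, dose-normalized AUC(0-∞) and steady-state volume of distribution were derived from the profile.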

Cytochrome P450 1A2 = biological target: T6, Cytochrome P450 1A2 (Homo sapiens, UniProt P05177); assay: Inhibition of CYP1A2 in human liver microsomes using phenacetin as substrate; type: ADME, Microsome
T6 sequence (P05177 whole entry): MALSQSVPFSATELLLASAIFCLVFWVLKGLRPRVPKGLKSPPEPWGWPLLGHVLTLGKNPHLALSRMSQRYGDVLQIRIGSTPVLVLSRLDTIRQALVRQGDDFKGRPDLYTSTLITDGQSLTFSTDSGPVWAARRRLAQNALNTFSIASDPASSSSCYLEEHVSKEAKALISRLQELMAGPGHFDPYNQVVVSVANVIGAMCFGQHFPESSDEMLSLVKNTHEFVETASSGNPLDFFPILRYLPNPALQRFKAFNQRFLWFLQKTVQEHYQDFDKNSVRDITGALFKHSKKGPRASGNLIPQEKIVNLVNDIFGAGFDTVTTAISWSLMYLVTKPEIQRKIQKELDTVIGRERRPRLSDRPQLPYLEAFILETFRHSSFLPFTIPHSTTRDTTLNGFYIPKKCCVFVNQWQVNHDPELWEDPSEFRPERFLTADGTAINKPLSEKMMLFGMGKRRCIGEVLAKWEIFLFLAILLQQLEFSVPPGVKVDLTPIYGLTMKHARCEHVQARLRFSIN
How it was run: (§5)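 Human liver microsome incubations with a selective probe substrate for each CYP isozyme. Product formation was read by LC/MS/MS. Activity with compound was normalized to activity without compound and expressed as percent of control activity.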

Cytochrome P450 2C9 [20] = biological target: T5, Cytochrome P450 2C9; assay: Inhibition of CYP2C9 in human liver microsomes using diclofenac as substrate; type: ADME, Microsome; how it was run: as §5
Cytochrome P450 2D6 [21] = biological target: T4, Cytochrome P450 2D6; assay: Inhibition of CYP2D6 in human liver microsomes using bufuralol as substrate; type: ADME, Microsome; how it was run: as §3
Mus musculus [22] = assay: Inhibition of histone H3 phosphorylation in ip dosed mouse xenografted with human COLO205 cells after 30 hrs; type: functional, organism-based; details: COLO 205
How it was run: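 Mice bearing advanced Colo205 tumors were treated intraperitoneally at several doses. Tumor phospho-histone H3 (Ser10) was measured by ELISA 30 h post dose and expressed as percent inhibition relative to control.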

[23] = Volume of distribution at steady state in mouse at 2 mg/kg, iv administered as single dose; type: ADME, organism-based; parameters: dose 2 mg/kg, route intravenous; details: in vivo, read-out: Vdss; how it was run: as §4
[24] = biological target: T7, Aurora kinase C (Homo sapiens) (UniProt Q9UQB9); assay: Inhibition of human Aurora C assessed as dissociation half life by rapid dilution method
T7 sequence (whole entry): T3 sequence (Q9UQB9 whole entry)

HL-60 [25] = assay: Antitumor activity against human HL60 cells xenografted in nude mouse assessed as complete tumor regression at 100 mg/kg, ip QD for 5 days and for 2 cycles; type: functional, organism-based; parameters: dose 100 mg/kg; how it was run: as §2
Cytochrome P450 2C19 = Cytochrome P450 2C19 (Homo sapiens, UniProt P33261); assay: Inhibition of CYP2C19 in human liver microsomes using S-mephenytoin as substrate; type: ADME, Microsome; how it was run: as §3
[26] = Solubility at pH 4; type: physicochemical; details: buffer
HL-60 [27] = assay: Antitumor activity against human HL60 cells xenografted in nude mouse assessed as complete tumor regression at 75 mg/kg, ip QD for 5 days and for 2 cycles; type: functional, organism-based; parameters: dose 75 mg/kg; how it was run: as §2
[28] = Blood clearance in mouse at 2 mg/kg, iv administered as single dose; type: ADME, organism-based; parameters: dose 2 mg/kg, route intravenous; details: whole blood; how it was run: as §4

T1 sequence (Q96GD4 whole entry): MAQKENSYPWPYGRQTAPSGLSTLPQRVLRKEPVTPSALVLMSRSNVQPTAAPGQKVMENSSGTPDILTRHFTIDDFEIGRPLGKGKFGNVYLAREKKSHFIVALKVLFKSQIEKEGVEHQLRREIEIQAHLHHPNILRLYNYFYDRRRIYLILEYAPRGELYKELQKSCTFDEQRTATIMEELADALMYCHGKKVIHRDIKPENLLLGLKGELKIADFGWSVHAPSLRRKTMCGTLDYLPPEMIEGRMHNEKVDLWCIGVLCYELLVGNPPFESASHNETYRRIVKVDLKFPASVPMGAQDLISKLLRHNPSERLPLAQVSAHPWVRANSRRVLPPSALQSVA
T5 sequence (P11712 whole entry): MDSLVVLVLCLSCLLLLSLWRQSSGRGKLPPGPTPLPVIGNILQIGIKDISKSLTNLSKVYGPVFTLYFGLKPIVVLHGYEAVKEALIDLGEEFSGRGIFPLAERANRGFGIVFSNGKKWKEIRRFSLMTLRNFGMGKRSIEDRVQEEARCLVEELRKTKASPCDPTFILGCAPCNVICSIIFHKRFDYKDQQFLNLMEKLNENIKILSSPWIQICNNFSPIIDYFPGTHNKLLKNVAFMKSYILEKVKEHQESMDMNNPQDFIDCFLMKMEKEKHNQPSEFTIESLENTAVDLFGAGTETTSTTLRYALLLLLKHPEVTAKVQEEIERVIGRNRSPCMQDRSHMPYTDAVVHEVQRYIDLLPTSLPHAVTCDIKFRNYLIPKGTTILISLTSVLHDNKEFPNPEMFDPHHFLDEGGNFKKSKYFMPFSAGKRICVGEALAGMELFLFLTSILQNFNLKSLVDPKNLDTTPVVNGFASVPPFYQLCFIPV
Sequence of Hepatocyte growth factor receptor (P08581 whole entry): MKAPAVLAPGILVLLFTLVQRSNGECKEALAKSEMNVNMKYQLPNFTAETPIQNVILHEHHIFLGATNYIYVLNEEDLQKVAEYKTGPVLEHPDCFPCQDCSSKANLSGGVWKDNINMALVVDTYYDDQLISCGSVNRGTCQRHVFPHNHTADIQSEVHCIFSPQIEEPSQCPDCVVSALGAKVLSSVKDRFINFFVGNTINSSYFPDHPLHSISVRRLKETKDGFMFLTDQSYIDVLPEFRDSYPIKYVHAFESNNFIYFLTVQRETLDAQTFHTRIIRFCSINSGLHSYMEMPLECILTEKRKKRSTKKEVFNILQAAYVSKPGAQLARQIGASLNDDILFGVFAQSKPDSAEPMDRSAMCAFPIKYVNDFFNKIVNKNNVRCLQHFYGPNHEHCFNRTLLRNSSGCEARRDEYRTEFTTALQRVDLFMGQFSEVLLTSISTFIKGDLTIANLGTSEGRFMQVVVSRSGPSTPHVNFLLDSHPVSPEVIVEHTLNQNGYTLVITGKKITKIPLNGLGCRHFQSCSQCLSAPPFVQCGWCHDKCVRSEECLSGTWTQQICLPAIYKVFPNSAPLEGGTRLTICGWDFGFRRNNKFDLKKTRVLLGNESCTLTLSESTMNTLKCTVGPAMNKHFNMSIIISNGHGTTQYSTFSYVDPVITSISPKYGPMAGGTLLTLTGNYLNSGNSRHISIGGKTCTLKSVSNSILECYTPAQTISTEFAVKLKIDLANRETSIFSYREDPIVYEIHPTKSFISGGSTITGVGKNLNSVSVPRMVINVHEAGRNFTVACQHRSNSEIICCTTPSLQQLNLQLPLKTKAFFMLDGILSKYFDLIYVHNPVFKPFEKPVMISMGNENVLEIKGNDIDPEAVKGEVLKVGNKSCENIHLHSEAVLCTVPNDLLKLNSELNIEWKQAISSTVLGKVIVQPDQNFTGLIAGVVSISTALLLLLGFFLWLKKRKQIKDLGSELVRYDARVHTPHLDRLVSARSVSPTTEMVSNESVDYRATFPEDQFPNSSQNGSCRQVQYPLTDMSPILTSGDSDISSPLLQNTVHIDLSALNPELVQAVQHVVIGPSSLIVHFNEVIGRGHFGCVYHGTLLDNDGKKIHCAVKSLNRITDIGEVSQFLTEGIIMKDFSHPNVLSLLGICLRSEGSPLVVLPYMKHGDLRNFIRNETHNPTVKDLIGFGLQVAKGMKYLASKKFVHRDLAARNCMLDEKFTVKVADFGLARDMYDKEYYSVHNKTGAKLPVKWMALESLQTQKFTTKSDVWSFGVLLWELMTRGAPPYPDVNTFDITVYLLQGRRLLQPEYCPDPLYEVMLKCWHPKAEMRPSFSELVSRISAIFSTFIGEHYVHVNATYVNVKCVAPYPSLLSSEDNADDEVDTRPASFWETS
T4 sequence (P10635 whole entry): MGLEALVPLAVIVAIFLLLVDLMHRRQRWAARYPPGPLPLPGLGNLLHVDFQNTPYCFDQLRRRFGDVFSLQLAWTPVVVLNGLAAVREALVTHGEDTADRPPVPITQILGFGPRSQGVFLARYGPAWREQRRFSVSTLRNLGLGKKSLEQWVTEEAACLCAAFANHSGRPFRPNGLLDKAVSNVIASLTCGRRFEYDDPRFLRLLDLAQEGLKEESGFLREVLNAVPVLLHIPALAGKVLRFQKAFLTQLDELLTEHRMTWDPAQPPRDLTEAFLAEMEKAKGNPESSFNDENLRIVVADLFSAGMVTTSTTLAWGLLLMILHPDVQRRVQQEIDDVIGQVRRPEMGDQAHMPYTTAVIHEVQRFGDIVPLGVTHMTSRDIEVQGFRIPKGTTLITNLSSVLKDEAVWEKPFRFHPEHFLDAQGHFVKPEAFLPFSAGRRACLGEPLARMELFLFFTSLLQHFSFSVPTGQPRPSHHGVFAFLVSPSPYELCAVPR
Sequence of Tyrosine-protein kinase Lck (Homo sapiens) (P06239 2-509 limits assumed): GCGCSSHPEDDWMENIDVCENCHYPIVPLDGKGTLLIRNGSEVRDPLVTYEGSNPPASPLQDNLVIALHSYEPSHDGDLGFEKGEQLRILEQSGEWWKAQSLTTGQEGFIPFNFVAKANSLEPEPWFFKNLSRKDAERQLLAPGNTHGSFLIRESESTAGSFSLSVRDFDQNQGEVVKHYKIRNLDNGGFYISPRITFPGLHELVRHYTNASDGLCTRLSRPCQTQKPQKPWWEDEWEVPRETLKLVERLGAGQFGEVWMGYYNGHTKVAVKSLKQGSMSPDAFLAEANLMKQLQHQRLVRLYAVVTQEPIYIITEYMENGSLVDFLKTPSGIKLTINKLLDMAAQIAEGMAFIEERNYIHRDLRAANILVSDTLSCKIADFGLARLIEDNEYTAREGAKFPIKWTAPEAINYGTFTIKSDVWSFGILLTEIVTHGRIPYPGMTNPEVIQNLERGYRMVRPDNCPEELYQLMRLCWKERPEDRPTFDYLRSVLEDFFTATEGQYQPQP
Sequence of Insulin-like growth factor 1 receptor (P08069 31-736 limits assumed): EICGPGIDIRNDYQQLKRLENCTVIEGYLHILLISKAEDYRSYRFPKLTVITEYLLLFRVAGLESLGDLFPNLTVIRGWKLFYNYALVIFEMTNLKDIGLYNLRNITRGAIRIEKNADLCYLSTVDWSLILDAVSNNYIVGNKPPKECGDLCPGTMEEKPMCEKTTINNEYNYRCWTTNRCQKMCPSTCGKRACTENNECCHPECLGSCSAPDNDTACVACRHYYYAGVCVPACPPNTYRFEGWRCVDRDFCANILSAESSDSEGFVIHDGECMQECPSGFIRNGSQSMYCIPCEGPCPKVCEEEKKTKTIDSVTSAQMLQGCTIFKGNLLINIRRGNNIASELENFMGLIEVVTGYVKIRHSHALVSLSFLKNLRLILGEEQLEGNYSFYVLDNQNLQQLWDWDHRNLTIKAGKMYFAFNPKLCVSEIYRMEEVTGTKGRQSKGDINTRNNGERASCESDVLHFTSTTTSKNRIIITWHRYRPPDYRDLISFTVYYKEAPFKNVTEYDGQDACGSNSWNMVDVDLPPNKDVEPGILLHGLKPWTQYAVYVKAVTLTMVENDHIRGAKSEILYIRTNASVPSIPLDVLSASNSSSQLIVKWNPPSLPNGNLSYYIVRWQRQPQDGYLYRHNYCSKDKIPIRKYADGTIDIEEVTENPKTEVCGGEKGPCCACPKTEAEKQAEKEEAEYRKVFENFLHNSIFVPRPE
Sequence of Insulin-like growth factor 1 receptor (P08069 741-1367 limits assumed): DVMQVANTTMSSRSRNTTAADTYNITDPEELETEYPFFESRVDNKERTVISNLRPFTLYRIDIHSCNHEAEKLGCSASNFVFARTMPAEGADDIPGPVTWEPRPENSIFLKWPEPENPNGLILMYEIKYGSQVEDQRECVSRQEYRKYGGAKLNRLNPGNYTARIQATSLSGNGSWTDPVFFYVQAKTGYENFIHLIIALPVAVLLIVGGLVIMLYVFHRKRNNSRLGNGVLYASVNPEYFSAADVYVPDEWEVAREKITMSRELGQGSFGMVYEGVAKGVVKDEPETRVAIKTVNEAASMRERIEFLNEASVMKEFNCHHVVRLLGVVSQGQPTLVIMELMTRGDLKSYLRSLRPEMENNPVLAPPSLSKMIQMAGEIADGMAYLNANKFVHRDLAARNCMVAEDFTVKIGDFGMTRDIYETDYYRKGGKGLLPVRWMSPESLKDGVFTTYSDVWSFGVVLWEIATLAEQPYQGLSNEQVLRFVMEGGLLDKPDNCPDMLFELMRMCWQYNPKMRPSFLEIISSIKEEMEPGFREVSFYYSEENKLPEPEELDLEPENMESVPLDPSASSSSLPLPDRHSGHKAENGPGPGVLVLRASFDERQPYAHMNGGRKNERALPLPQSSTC
Sequence of Cytochrome P450 2C19 (P33261 whole entry): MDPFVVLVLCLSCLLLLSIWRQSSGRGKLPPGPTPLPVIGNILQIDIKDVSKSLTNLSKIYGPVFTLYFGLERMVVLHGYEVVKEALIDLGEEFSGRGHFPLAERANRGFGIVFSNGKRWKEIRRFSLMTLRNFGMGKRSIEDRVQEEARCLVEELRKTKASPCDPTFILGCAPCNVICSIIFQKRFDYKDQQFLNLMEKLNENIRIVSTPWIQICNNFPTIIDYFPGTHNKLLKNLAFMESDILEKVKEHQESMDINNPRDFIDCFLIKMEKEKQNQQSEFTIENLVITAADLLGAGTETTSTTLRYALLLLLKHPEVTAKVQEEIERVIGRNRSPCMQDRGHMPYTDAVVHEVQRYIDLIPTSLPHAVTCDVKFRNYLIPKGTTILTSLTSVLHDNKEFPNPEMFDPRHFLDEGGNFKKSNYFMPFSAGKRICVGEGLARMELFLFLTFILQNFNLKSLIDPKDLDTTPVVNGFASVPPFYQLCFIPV

SMILES	EC50 (A549 [1])	IC50 (Aurora kinase B [2])	IC50 (Aurora kinase A)	Ratio EC50 (A549 [4])	further results
CCn1cc(-c2ccnc3[nH]c(-c4ccc(CN(C)C)cc4)cc23)c(-c2ccc(NC(=O)N(C)C)cc2)n1	6 nM	3.6 nM	514 nM	–	Ratio IC50 (Homo sapiens): 156
CCN(CCCOc1ccc2c(Nc3cc(CC(=O)Nc4cccc(F)c4)n[nH]3)ncnc2c1)CCOP(=O)(O)O [BARASERTIB]	–	–	–	–	IC50 (Aurora kinase C [3]): 17 nM
CCn1cc(-c2ccnc3[nH]c(-c4cccc(CN5CCCC5)c4)cc23)c(-c2ccc(NC(=O)Nc3ccccc3)cc2)n1	12 nM	11 nM	22 nM	10	–
CCNC(=O)Nc1ccc(-c2nn(CC)cc2-c2ccnc3[nH]c(-c4cccc(CN(C)C)c4)cc23)cc1	12 nM	3 nM	128 nM	–	Ratio IC50 (Homo sapiens): 42
CCn1cc(-c2ccnc3[nH]ccc23)c(-c2ccc(NC(=O)Nc3ccccc3)cc2)n1	79 nM	–	631 nM	–	IC50 [5]: 158 nM; IC50 [6]: 316 nM; clearance [7]: 128 mL/min/kg; Papp [8]: 17 ×10⁻⁶ cm/s; Vd [9]: 1.7 L/kg; IC50 (Cytochrome P450 2D6 [10]): < 100 nM; IC50 (Cytochrome P450 2C9 [11]): < 100 nM; half-life [12]: 12 min; TIME (Aurora kinase B [13]): 0.128 h
CCn1cc(-c2ccnc3[nH]c(CNCCCN4CCN(C)CC4)cc23)c(-c2ccc(NC(=O)Nc3ccccc3)cc2)n1	> 20000 nM	83 nM	5110 nM	10	–
CCn1cc(-c2ccnc3[nH]c(-c4cccc(CN(C)C)c4)cc23)c(-c2ccc(NC(=O)Nc3ccccc3)cc2)n1	14 nM	20 nM	53 nM	10	inhibition [14]: Active; inhibition [6]: Active; Ratio IC50 (Homo sapiens): 3; inhibition [15]: Active
CCn1cc(-c2ccnc3[nH]c(-c4cccc(CN(C)C)c4)cc23)c(-c2ccc(NC(=O)N(C)C)cc2)n1 [GSK-1070916]	–	5 nM	–	–	MRT [16]: 18 min; inhibition (HL-60 [17]): Active; inhibition (INH) (Cytochrome P450 3A4): Not Active; Ki (Aurora kinase C [18]): 1.5 nM; AUC (Mus musculus [19]): 345 ng·h/mL/mg/kg; IC50 (Cytochrome P450 1A2): > 33000 nM; IC50 (Cytochrome P450 2C9 [20]): 38000 nM; IC50 (Aurora kinase C [3]): 6.5 nM; Ki (Aurora kinase C [3]): 1.5 nM; IC50 (Cytochrome P450 2D6 [21]): 12000 nM; inhibition (Mus musculus [22]): Dose-dependent effect; Vd [23]: 0.8 L/kg; Activity [24]: 270 min; inhibition (HL-60 [25]): Active; IC50 (Cytochrome P450 2C19): 81000 nM; solubility [26]: > 10000 µg/mL; inhibition (HL-60 [27]): Active; clearance [28]: 49.4 mL/min/kg
CCn1cc(-c2ccnc3[nH]c(-c4cc(CN(C)C)ccc4C)cc23)c(-c2ccc(NC(=O)Nc3ccccc3)cc2)n1	174 nM	60 nM	113 nM	10	–
CCn1cc(-c2ccnc3[nH]c(-c4ccc(CN(C)C)cc4)cc23)c(-c2ccc(NC(=O)Nc3ccccc3)cc2)n1	8 nM	23 nM	45 nM	10	–
CCn1cc(-c2ccnc3[nH]c(CNCCN4CCOCC4)cc23)c(-c2ccc(NC(=O)Nc3ccccc3)cc2)n1	2860 nM	22 nM	2440 nM	10	–
CCn1cc(-c2ccnc3[nH]c(-c4ccc(CN(C)C)cc4C)cc23)c(-c2ccc(NC(=O)Nc3ccccc3)cc2)n1	16 nM	26 nM	42 nM	10	–
